# Test results: ChEMBL document CHEMBL1142515, “Synthesis and evaluation of structurally constrained quinazolinone derivatives as potent and selective histamine H3 receptor inverse agonists” (J Med Chem, 2008)
# Legend:
# Histamine H3 receptor [1] = target: T1, Histamine H3 receptor (Homo sapiens, UniProt Q9Y5N1); assay: Antagonist activity at human cloned histamine H3 receptor expressed in CHO-K1 cells assessed as inhibition of R-alpha-methylhistamine-induced [35S]GTPgammaS binding; format: functional, cell-based
# T1 sequence (Q9Y5N1 whole entry): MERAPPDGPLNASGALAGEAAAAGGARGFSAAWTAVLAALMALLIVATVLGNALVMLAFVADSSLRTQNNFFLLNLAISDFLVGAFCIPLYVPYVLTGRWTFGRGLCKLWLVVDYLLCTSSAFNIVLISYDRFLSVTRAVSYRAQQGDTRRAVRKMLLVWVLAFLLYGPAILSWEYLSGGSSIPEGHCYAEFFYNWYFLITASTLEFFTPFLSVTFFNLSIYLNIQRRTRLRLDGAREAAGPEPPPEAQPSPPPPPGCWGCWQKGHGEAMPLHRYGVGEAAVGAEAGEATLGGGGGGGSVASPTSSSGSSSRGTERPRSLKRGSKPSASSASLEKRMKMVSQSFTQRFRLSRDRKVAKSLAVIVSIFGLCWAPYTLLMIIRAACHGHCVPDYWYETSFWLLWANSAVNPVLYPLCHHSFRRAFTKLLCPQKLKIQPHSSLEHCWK
# [2] = target: Voltage-gated inwardly rectifying potassium channel KCNH2 (Homo sapiens, UniProt Q12809); assay: Antagonist activity at human ERG in HEK293 cells assessed as inhibition of [35S]N-[(4R)-1'-[(2R)-6-cyano-1,2,3,4-tetrahydro-2-naphthalenyl]-3,4-dihydro-4-hydroxyspiro[2H-1-benzopyran-2,4'-piperidin]-6-yl]methanesulfonamide binding
# Sequence of Voltage-gated inwardly rectifying potassium channel KCNH2 (Q12809 whole entry): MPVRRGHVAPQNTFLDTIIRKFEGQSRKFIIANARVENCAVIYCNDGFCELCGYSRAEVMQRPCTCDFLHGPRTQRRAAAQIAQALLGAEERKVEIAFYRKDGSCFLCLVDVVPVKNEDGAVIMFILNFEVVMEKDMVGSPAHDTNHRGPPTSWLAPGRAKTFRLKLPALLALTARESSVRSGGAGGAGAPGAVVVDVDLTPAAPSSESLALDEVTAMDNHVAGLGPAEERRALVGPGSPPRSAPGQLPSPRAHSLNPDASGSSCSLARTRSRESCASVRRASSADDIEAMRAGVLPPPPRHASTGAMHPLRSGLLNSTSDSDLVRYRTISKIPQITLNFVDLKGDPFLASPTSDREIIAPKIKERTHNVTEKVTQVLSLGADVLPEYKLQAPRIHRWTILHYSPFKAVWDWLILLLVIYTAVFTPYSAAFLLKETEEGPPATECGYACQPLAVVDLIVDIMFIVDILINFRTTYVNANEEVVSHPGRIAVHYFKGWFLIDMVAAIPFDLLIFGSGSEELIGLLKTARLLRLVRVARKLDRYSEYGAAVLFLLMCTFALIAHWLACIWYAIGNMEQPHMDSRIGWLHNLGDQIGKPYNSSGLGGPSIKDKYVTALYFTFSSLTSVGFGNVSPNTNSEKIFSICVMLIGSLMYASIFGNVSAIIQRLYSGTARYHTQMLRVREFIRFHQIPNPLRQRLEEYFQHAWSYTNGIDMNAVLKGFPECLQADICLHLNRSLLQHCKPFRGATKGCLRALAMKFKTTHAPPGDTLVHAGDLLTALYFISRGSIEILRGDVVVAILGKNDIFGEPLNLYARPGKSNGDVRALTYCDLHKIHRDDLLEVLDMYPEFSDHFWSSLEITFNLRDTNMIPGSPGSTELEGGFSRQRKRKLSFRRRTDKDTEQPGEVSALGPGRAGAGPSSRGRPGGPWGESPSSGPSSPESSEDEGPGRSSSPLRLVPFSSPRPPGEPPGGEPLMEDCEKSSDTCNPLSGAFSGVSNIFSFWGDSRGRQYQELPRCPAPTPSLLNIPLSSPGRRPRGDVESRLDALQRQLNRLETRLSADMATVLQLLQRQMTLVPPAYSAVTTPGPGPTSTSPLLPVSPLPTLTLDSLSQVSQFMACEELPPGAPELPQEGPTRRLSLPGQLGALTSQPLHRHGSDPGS
# [3] = Drug level in Sprague-Dawley rat cerebrospinal fluid at 10 mg/kg, po after 2 hrs; format: ADME, organism-based; parameters: dose 10 mg/kg, route oral; details: read-out: Drug uptake
# Procedure, shortened: (§1)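 Male SD rats dosed orally at 10 mg/kg. Plasma, brain and CSF concentrations determined 2 h after dosing. Brain/plasma ratio taken from these levels. Mean of n = 3 animals.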
# Brain = assay: Drug level in Sprague-Dawley rat brain at 10 mg/kg, po after 2 hrs; format: ADME, organism-based; parameters: dose 10 mg/kg, route oral; details: in vivo; procedure, shortened: as §1
# [4] = Cmax in Beagle dog at 0.3 mg/kg, iv and 1 mg/kg, po; format: ADME, organism-based, Canis lupus familiaris; details: in vivo
# Procedure, shortened: (§2)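 Male SD rats, male Beagle dogs, male rhesus monkeys given single doses iv (PEG400/EtOH/H2O 50/10/40) or po by gavage (0.5% methylcellulose suspension). Rats 1 mg/kg iv and 3 mg/kg po; dogs and monkeys 0.3 mg/kg iv and 1 mg/kg po. Plasma sampled at multiple times up to 24 h, deproteinized with ethanol plus internal standard. Mean of n = 3 animals/dose.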
# [5] = Cmax in rhesus monkey at 0.3 mg/kg, iv and 1 mg/kg, po; format: ADME, organism-based, Macaca mulatta; details: in vivo; procedure, shortened: as §2
# Rhesus monkey [6] = assay: AUC (0 to infinity) in rhesus monkey at 1 mg/kg, po; format: ADME, organism-based, Macaca mulatta, Plasma; parameters: time infinity, dose 1 mg/kg, route oral; details: in vivo; procedure, shortened: as §2
# [7] = Oral bioavailability in Sprague-Dawley rat at 3 mg/kg; format: ADME, organism-based; details: in vivo; procedure, shortened: as §2
# Histamine H3 receptor [8] = target: Histamine H3 receptor (Mus musculus, UniProt P58406); assay: Displacement of [3H]N-alpha-methylhistamine from mouse recombinant histamine H3 receptor
# Sequence of Histamine H3 receptor (Mus musculus, UniProt P58406) (P58406 whole entry): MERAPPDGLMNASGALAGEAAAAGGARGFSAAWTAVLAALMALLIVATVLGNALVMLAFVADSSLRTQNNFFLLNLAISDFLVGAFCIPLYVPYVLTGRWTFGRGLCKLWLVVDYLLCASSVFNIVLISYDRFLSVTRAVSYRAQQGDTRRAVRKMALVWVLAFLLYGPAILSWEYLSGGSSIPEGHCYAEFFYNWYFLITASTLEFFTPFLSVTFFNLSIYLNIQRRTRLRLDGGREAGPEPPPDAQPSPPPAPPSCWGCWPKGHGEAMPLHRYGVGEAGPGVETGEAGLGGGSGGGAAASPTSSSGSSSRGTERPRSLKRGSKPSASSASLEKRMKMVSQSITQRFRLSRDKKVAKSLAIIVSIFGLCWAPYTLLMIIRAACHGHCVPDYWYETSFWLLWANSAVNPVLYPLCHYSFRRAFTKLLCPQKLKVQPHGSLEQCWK
# Canis familiaris [9] = assay: AUC (0 to infinity) in Beagle dog at 1 mg/kg, po; format: ADME, organism-based, Canis lupus familiaris, Plasma; parameters: time infinity, dose 1 mg/kg, route oral; details: in vivo; procedure, shortened: as §2
# [10] = AUC (0 to infinity) in Sprague-Dawley rat at 3 mg/kg, po; format: ADME, organism-based; parameters: time infinity, dose 3 mg/kg, route oral; details: plasma; procedure, shortened: as §2
# [11] = Cmax in Sprague-Dawley rat at 1 mg/kg, iv and 3 mg/kg, po; format: ADME, organism-based; details: in vivo; procedure, shortened: as §2
# LLC-PK1 [12] = assay: Ratio of permeability from apical to basolateral side over basolateral to apical side in pig LLC-PK1 cells expressing mouse MDR1a; format: ADME, cell-based, Sus scrofa
# [13] = Plasma clearance in Sprague-Dawley rat at 1 mg/kg, iv; format: ADME, organism-based; parameters: dose 1 mg/kg, route intravenous; procedure, shortened: as §2
# [14] = Ratio of drug level in brain to plasma in Sprague-Dawley rat at 10 mg/kg, po after 2 hrs; format: ADME, organism-based; parameters: dose 10 mg/kg, route oral; details: read-out: BPR; procedure, shortened: as §1
# Rhesus monkey [15] = assay: Oral bioavailability in rhesus monkey at 1 mg/kg; format: ADME, organism-based, Macaca mulatta; details: in vivo; procedure, shortened: as §2
# LLC-PK1 [16] = assay: Ratio of permeability from apical to basolateral side over basolateral to apical side in pig LLC-PK1 cells expressing human MDR1; format: ADME, cell-based, Sus scrofa
# [17] = Ratio of drug level in cerebrospinal fluid to brain in Sprague-Dawley rat at 10 mg/kg, po after 2 hrs; format: ADME, organism-based, CSF/Brain; parameters: dose 10 mg/kg, route oral; details: in vivo
# [18] = Plasma concentration in Sprague-Dawley rat at 10 mg/kg, po after 2 hrs; format: ADME, organism-based; parameters: dose 10 mg/kg, route oral; procedure, shortened: as §1
# Histamine H3 receptor [19] = target: Histamine H3 receptor (Rattus norvegicus, UniProt Q9QYN8); assay: Displacement of [3H]N-alpha-methylhistamine from rat recombinant histamine H3 receptor expressed in HEK293 cells; format: cell-based
# Sequence of Histamine H3 receptor (Rattus norvegicus, UniProt Q9QYN8) (Q9QYN8 whole entry): as the sequence (P58406 whole entry) above, with A15T, T286A, G290A, H387R, V389I counted along it
# Histamine H3 receptor [20] = target: T1, Histamine H3 receptor; assay: Displacement of [3H]N-alpha-methylhistamine from human recombinant histamine H3 receptor expressed in CHO-K1 cells; format: cell-based
# Canis familiaris [21] = assay: Oral bioavailability in Beagle dog at 1 mg/kg; format: ADME, organism-based, Canis lupus familiaris; details: in vivo; procedure, shortened: as §2
IC50 (Histamine H3 receptor [1]) [nM],SMILES,IC50 [2] [µM],also measured
0.91,Cc1nc2cc(F)c(F)cc2c(=O)n1-c1ccc(OC2CCN(C3CCC3)CC2)cc1,> 10,–
1.8,COc1ccc2c(=O)n(-c3ccc(OC4CCN(C5CCC5)CC4)cc3)c(C)nc2c1,> 10,–
1.5,Cc1nc2ccc(Cl)cc2c(=O)n1-c1ccc(OC2CCN(C3CCC3)CC2)cc1,5.4,–
1.5,Cc1nc2ccccc2c(=O)n1-c1ccc(OC2CCN(C3CCC3)CC2)cc1,> 10,–
1.7,Cc1nc2c(Cl)cccc2c(=O)n1-c1ccc(OC2CCN(C3CCC3)CC2)cc1,–,–
1.5,COc1ccc2nc(C)n(-c3ccc(OC4CCN(C5CCC5)CC4)cc3)c(=O)c2c1,> 10,–

# The next lines start with the compound.
SMILES,IC50 (Histamine H3 receptor [1]) [nM],IC50 [2] [µM],also measured
CCCCN1CCC(Oc2ccc(-n3c(C)nc4ccccc4c3=O)cc2)CC1,91,–,–
Cc1nc2ccccc2c(=O)n1-c1ccc(OC2CCC(N3CCCC3)C2)cc1 (stereo in doubt; 3a),3.4,> 10,–
COc1cccc2c(=O)n(-c3ccc(OC4CCN(C5CCC5)CC4)cc3)c(C)nc12,4.2,> 10,–
Cc1nc2ccccc2c(=O)n1-c1ccc(OC2CCN(C3CCCC3)CC2)cc1,3.2,> 10,–
Cc1nc2ccccc2c(=O)n1-c1ccc(O[C@H]2CC[C@@H](N3CCCC3)CC2)cc1,10,–,–
Cc1cccc2nc(C)n(-c3ccc(OC4CCN(C5CCC5)CC4)cc3)c(=O)c12,0.27,> 10,concentration at 2 h [3]: 100 nM; Drug uptake (Brain): 3.2 nmol/g; Cmax [4]: 1100 nM; Cmax [5]: 20 nM; AUC (Rhesus monkey [6]): 0.08 µM·h; bioavailability [7]: 40%; Ki (Histamine H3 receptor [8]): 3.9 nM; AUC (Canis familiaris [9]): 5.6 µM·h; AUC(0-inf) [10]: 2.33 µM·h; Cmax [11]: 560 nM; Ratio (LLC-PK1 [12]): 1; clearance [13]: 25 mL/min/kg; Kp at 2 h [14]: 2.3; F (Rhesus monkey [15]): 1%; Ratio (LLC-PK1 [16]): 0.9; Ratio [17]: 0.03; concentration at 2 h [18]: 1400 nM; Ki (Histamine H3 receptor [19]): 1.8 nM; Ki (Histamine H3 receptor [20]): 1.7 nM; F (Canis familiaris [21]): 76%
Cc1nc2ccccc2c(=O)n1-c1ccc(OC2CCCN(C3CCCC3)CC2)cc1 (stereo not drawn),7,–,–
Cc1nc2ccccc2c(=O)n1-c1ccc(OC2CCN(C3CCCCC3)CC2)cc1,43,–,–
Cc1nc2ccccc2c(=O)n1-c1ccc(OC2CCN(C(C)C)CC2)cc1,14,–,–
Cc1nc2ccccc2c(=O)n1-c1ccc(OC2CCNCC2)cc1,> 1000,–,–
CNC(=O)c1ccc(Oc2ccc3c(c2)CCN(C2CCC2)CC3)nc1 [GSK189254],0.55,–,–
Cc1nc2cccnc2c(=O)n1-c1ccc(OC2CCN(C3CCC3)CC2)cc1,14,> 10,–
